PAX8 inh HTS – inhibitors of PAX8 transcriptional activity in RMG-I cells | RMG-I TPO-luciferase reporter, SteadyGlo, 24 h | inhibition, % at 12.6 µM | 1.2% of 360,000 active | AID 652154;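 active means mean replicate inhibition at least 60% with every replicate also reaching 60%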;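 further: luciferase light reporting Pax8 driven TPO promoter activity; plate controls were median of neutral control wells for no effect and mitoxantrone controls for full effect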
N-glyco inh – N-linked glycosylation inhibition. D54 ERlucT glycosylation luciferase reporter, 24 h; percent of 100 nM tunicamycin response. reporter increase, % at 12.5 µM. 0.23% of 360,000 active. AID 588692;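 active means mean luciferase reporter signal, scaled so untreated is 0 and the glycosylation-blocking control 100, at or above a set limit in every replicate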;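 further: luciferase carries N-glycosylation sites so blocking glycosylation raises the light; 0% = median of neutral control wells and 100% = median of 100 nM tunicamycin wells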
PfHsp90 yeast 2 – growth inhibition of yeast expressing Plasmodium Hsp90; S. cerevisiae expressing PfHsp90, BacTiter-Glo ATP, 48 h; yeast lacking PDR1 and PDR3 efflux regulators; 0.32% of 310,000 active; inhibition, % at 9.4 µM;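 active means every replicate shows inhibition above about 80%, whatever the replicate mean, limit read from the data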;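 further: 0% = DMSO neutral controls and 100% = 20 µM radicicol positive controls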
Rtt109 HAT inh – inhibitors of Candida albicans Rtt109/Vps75 histone acetyltransferase. 0.16% of 330,000 active. purified Rtt109/Vps75, ThioGlo CoA-SH fluorescence, 4 h. inhibition, % at 34.9 µM. AID 540336;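 active means inhibition of at least 50% in every replicate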
Target sequence (Q5AAJ8 whole entry, looked up): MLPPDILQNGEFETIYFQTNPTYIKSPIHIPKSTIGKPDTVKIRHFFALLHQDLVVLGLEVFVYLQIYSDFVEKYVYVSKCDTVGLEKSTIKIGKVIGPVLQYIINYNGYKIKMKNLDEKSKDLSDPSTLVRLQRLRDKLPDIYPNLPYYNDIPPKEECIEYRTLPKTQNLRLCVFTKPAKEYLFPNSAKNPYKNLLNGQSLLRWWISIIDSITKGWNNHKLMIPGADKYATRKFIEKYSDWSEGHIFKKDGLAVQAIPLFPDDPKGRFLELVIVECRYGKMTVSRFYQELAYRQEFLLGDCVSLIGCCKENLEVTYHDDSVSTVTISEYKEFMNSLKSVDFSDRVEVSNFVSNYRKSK
Arrestin-AP2 inh – human beta-arrestin and AP2 interaction inhibition. FITC-arrestin peptide / GST-AP2 beads, flow cytometry; AP2 beta2 appendage carries R879A mutation. inhibition, % at 10 µM. 0.31% of 340,000 active. AID 504490;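 active means inhibition above a set limit, near 3 SD of compounds lacking own fluorescence, cut at about 54% in these data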;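 further: plate controls were DMSO wells for no effect and 5 µM unlabelled arrestin peptide for full effect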
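System: GST-AP2 R879A glutathione beads. Medium: PBS with 0.05% Tween 20 and 0.1% BSA. Also added: FITC-arrestin peptide, 50 nM. Incubation: 12 min plus 1 h, RT. Measured by: high-throughput flow cytometry of beads, ex 488, em 535 nm. Evaluation: percent drop in bead-associated FITC signal.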
HIV Env fusion – blocks HIV Env-driven cell-cell fusion; HeLa-JRFL Env/CEM21 cell fusion, luciferase; inhibition, % at 12.3 µM; 1.1% of 360,000 active; AID 651610;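 active means mean replicate inhibition score of at least 50 and every replicate individually at or above 50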;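 further: 0% = plate neutral controls and 100% = maraviroc near 300 nM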
Starred values were filed as active, the others as inactive; ? = inconclusive; / = no result shown; ! = a repeat was not active; [ ] = another dose, or the depositor's remark. This is a sample that favours compounds with a hit; in the whole collection about 2.3% have one here.

SMILES	PAX8 inh HTS	N-glyco inh	PfHsp90 yeast 2	Rtt109 HAT inh	Arrestin-AP2 inh	HIV Env fusion
COCC#Cc1ccc2c(c1)O[C@@H](CN(C)C(=O)C1CC1)[C@@H](C)CN([C@H](C)CO)S2(=O)=O	/	/	/	/	/	19.2[16.7 µM]
COc1ccc(S(=O)(=O)N(C(=O)C(C)C)c2ccc3oc(=O)sc3c2)cc1	/	1.9	/	5.0	8.8	/
O=C(NCC1CCCO1)c1cc([N+](=O)[O-])ccc1N1CCC(Cc2ccccc2)CC1 (centres undefined)	17.9	5.6	97.5*	4.1	5.9	/
COc1ccccc1Cc1c(-c2ccccc2)nc2c3ccccc3ccn12	15.5	/	/	/	/	-18.2
CNC[C@H]1Oc2c(NC(=O)Nc3ccccc3)cccc2C(=O)N([C@H](C)CO)C[C@@H]1C	72.7*	/	/	/	/	/
Cc1ccccc1Cn1c(C(=O)OC(C)C)cc2c1ccn2C	13.7	-2.8	/	-5.3	-1.8	53.7*
CS(=O)(=O)Nc1ccc2c(c1)[C@@H]1C[C@@H](CC(=O)NCCN3CCCCC3)O[C@@H](CO)[C@@H]1O2	-22.3	/	/	/	/	-5.0[16.7 µM]
CCCN1C=CC(=C2C(=O)c3ccccc3C2=O)C=C1	/	-25.4	-102.4	7.3	27.4	107.1*
Cc1ccc(C)c(NC(=O)COC(=O)c2cccc3c2C(=O)c2ccccc2C3=O)c1	63.8*	-0.3	36.9	-24.9	-4.0	26.6
Cc1[nH]c2ccccc2c1C(=O)C(=O)Nc1ccc2c(c1)OCCO2	-181.2	/	10.1	-2.4	-7.6	-25.0
COC(=O)CN1C(=S)N(c2ccc(Cl)cc2)C(=O)C1CC(=O)Nc1ccccc1 (centres undefined)	14.5	3.9	15.0	9.3	-4.4	3.8
COc1ccccc1/C=C/c1nc2ccccc2c(=O)o1	-109.8	-6.7	-17.4	4.7	33.3	-42.1
CCOP(=O)(OCC)c1nc(-c2cccc3ccccc23)oc1NCCc1ccc(OC)cc1	8.7	-6.0	-1.5	-21.3	3.2	62.7*
Cc1noc(C)c1NC(=O)Nc1ccc2c(c1)C(=O)N([C@@H](C)CO)C[C@H](C)[C@H](CN(C)S(=O)(=O)c1ccc(F)cc1)OCCCC[C@H](C)O2	-2.2	/	/	/	/	55.2*[16.7 µM]
Cc1c(C(=O)O)oc2c(F)cccc12	-3.8	3.4	-22.2	0.8	-12.2	-1.6
COc1ccc2c(c1)C(=O)N1[C@H]3c4cc(C)ccc4OC[C@@H]3[C@H](c3ccccc3)[C@]1(C)C(=O)N2	23.0	24.5	-24.1	6.5	-1.3	19.9
O=C(/C=C/c1ccc([N+](=O)[O-])s1)N1CCCC1	?	17.8	-17.4	3.6	-11.5	-37.8
COC(=O)[C@]12C[C@H](CC(=O)NCc3cccc(C(F)(F)F)c3)C(=O)N(Cc3ccc4c(c3)OCO4)C1=C[C@H](C(C)(C)C)O[C@@H]2C	14.0	/	/	/	/	59.3*
O=C(Cc1ccncc1)NCC[C@H]1CC[C@H](NC(=O)C2CCC2)[C@@H](CO)O1	-9.7	/	/	/	/	12.9[16.7 µM]
O=C(NC1CCCC1)N1CC(=O)N2[C@H](CO)[C@@H](c3ccc(-c4cccc(F)c4)cc3)[C@@H]2C1	4.2	/	/	/	/	-37.6[16.7 µM]
COc1ccc(S(=O)(=O)Nc2ccc3c(c2)C(=O)N([C@H](C)CO)C[C@@H](C)[C@H](CN(C)Cc2ccc(C(F)(F)F)cc2)OCCCC[C@@H](C)O3)cc1	22.5	/	/	/	/	63.7*[16.7 µM]
COc1ccc(-c2nnc(SCC(=O)Oc3ccc(C)cc3)o2)cc1	/	0.4	105.1*	3.0	-3.8	/
C=C1CC2(OC1=O)c1ccccc1CCc1ccccc12	71.3*	-22.6	-60.6	-2.6	7.5	39.1
C[C@@H]1CCCCO[C@H](CN(C)Cc2ccc(C(F)(F)F)cc2)[C@@H](C)CN([C@H](C)CO)C(=O)c2cc(NC(=O)Nc3ccc(F)cc3)ccc2O1	-0.7	/	/	/	/	0.2[16.7 µM]
COc1cc(C(=O)OCCc2cc3ccccc3c(=O)o2)cc(OC)c1OC	8.4	27.0*	-1.7	2.4	9.0	-81.0
COc1ccc(S(=O)(=O)Nc2cccc3c2O[C@@H](CN(C)C)[C@@H](C)CN([C@H](C)CO)C3=O)cc1	-13.6	/	/	/	/	/
Cc1ccc(C(=O)NC(=C(Cl)Cl)S(=O)(=O)c2ccc(Cl)cc2)cc1	-2.2	53.9*	-11.9	6.0	-0.1	-10.4

Screening data from PubChem BioAssay.
